Reference: ChEMBL document CHEMBL1153746, “Mansouramycins A-D, cytotoxic isoquinolinequinones from a marine streptomycete” (J Nat Prod, 2009)
pIC50: −log10 of the molar value.

What was measured:
[1] = Cytotoxicity against human GXF251L cells after 4 days by propidium iodide assay; type: functional, cell-based; details: GXF 251L, 96 h
Summary of the method: (§1)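 Monolayer cell proliferation assay across a panel of up to 36 human tumour lines covering 14 solid tumour types. Lines came either from patient tumours grown as subcutaneous xenografts in NMRI nu/nu mice or from culture collections (ATCC, NCI, DSMZ). Potency is given as IC50.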

[2] = Cytotoxicity against human LXFL 529L cells after 4 days by propidium iodide assay; type: functional, cell-based; details: 96 h; summary of the method: as §1
[3] = Cytotoxicity against human UXF 1138L cells after 4 days by propidium iodide assay; type: functional, cell-based; details: 96 h; summary of the method: as §1
OVCAR-3 = assay: Cytotoxicity against human OVCAR-3 cells after 4 days by propidium iodide assay; type: functional, cell-based; details: OVCAR-3, 96 h; summary of the method: as §1
[4] = Cytotoxicity against human 1657L cells after 4 days by propidium iodide assay; type: functional, cell-based; details: 96 h; summary of the method: as §1
[5] = Cytotoxicity against human 899L cells after 4 days by propidium iodide assay; type: functional, cell-based; details: 96 h; summary of the method: as §1
[6] = Cytotoxicity against human 629L cells after 4 days by propidium iodide assay; type: functional, cell-based; details: 96 h; summary of the method: as §1
[7] = Cytotoxicity against human MAXF 401NL cells after 4 days by propidium iodide assay; type: functional, cell-based; details: 96 h; summary of the method: as §1
[8] = Cytotoxicity against human 1752L cells after 4 days by propidium iodide assay; type: functional, cell-based; details: 96 h; summary of the method: as §1
[9] = Cytotoxicity against human 289L cells after 4 days by propidium iodide assay; type: functional, cell-based; details: 96 h; summary of the method: as §1
CWR22R = assay: Cytotoxicity against human 22Rv1 cells after 4 days by propidium iodide assay; type: functional, cell-based; details: 22Rv1, 96 h; summary of the method: as §1
[10] = Cytotoxicity against human 393NL cells after 4 days by propidium iodide assay; type: functional, cell-based; details: 96 h; summary of the method: as §1
[11] = Cytotoxicity against human 498NL cells after 4 days by propidium iodide assay; type: functional, cell-based; details: 96 h; summary of the method: as §1
[12] = Cytotoxicity against human RXF 486L cells after 4 days by propidium iodide assay; type: functional, cell-based; details: 96 h; summary of the method: as §1
[13] = Cytotoxicity against human 1218L cells after 4 days by propidium iodide assay; type: functional, cell-based; details: 96 h; summary of the method: as §1
[14] = Cytotoxicity against human 276L cells after 4 days by propidium iodide assay; type: functional, cell-based; details: 96 h; summary of the method: as §1
[15] = Cytotoxicity against human MEXF 462NL cells after 4 days by propidium iodide assay; type: functional, cell-based; details: 96 h; summary of the method: as §1
[16] = Cytotoxicity against human PC3M cells after 4 days by propidium iodide assay; type: functional, cell-based; details: PC-3M, 96 h; summary of the method: as §1
Chlorella sorokiniana = assay: Antialgal activity against Chlorella sorokiniana at […] by agar diffusion test; type: functional
Bacillus subtilis = assay: Antibacterial activity against Bacillus subtilis at […] by agar diffusion test; type: functional
Desmodesmus subspicatus = assay: Antialgal activity against Scenedesmus subspicatus at […] by agar diffusion test; type: functional
Escherichia coli = assay: Antibacterial activity against Escherichia coli at […] by agar diffusion test; type: functional
Chlorella vulgaris = assay: Antialgal activity against Chlorella vulgaris at […] by agar diffusion test; type: functional
[17] = system: Streptomyces viridochromogenes; assay: Antibacterial activity against Streptomyces viridochromogenes at […] by agar diffusion test; type: functional
Rhizomucor miehei = assay: Antifungal activity against Mucor miehei at […] by agar diffusion test; type: functional
Staphylococcus aureus = assay: Antibacterial activity against Staphylococcus aureus at […] by agar diffusion test; type: functional
Candida albicans = assay: Antifungal activity against Candida albicans at […] by agar diffusion test; type: functional

SMILES: CNC1=C(Cl)C(=O)c2cc(C)ncc2C1=O
- pIC50 [1]: 5.76
- pIC50 [2]: 5.81
- pIC50 [3]: 5.77
- pIC50 (OVCAR-3): 5.70
- pIC50 [4]: 5.74
- pIC50 [5]: 4.86
- pIC50 [6]: 5.91
- pIC50 [7]: 5.45
- pIC50 [8]: 5.28
- pIC50 [9]: 5.22
- pIC50 (CWR22R): 5.25
- pIC50 [10]: 5.80
- pIC50 [11]: 5.87
- pIC50 [12]: 4.75
- pIC50 [13]: 5.86
- pIC50 [14]: 6.44
- pIC50 [15]: 5.25
- pIC50 [16]: 5.49

SMILES: O=S(=O)(O)O.Oc1cccc2cccnc12 [QUINOSOL]
- diameter of the inhibition zone (DIZ) (Chlorella sorokiniana): 28 mm
- diameter of the inhibition zone (DIZ) (Bacillus subtilis): 15 mm
- diameter of the inhibition zone (DIZ) (Desmodesmus subspicatus): 27 mm
- diameter of the inhibition zone (DIZ) (Escherichia coli): 15 mm
- diameter of the inhibition zone (DIZ) (Chlorella vulgaris): 25 mm
- diameter of the inhibition zone (DIZ) [17]: 0 mm
- diameter of the inhibition zone (DIZ) (Rhizomucor miehei): 30 mm
- diameter of the inhibition zone (DIZ) (Staphylococcus aureus): 20 mm
- diameter of the inhibition zone (DIZ) (Candida albicans): 11 mm
